Measured values from different studies.
Compare with care: the assays were run in different laboratories.
PPO3: PPO3 (Agaricus bisporus, UniProt C7FF04)
PFF0160c: Dihydroorotate dehydrogenase (quinone), mitochondrial (PFF0160c, Plasmodium falciparum, UniProt Q08210)
AURKB: Aurora kinase B (AURKB, Homo sapiens, UniProt Q96GD4)
PDE5A: cGMP-specific 3',5'-cyclic phosphodiesterase (PDE5A, Homo sapiens, UniProt O76074)
MEP1A: Meprin A subunit alpha (MEP1A, Homo sapiens, UniProt Q16819)
PDE4A: 3',5'-cyclic-AMP phosphodiesterase 4A (PDE4A, Homo sapiens, UniProt P27815)
KDM1A: Lysine-specific histone demethylase 1A (KDM1A, Homo sapiens, UniProt O60341)
HDAC2: Histone deacetylase 2 (HDAC2, Homo sapiens, UniProt Q92769)
BMX: Cytoplasmic tyrosine-protein kinase BMX (BMX, Homo sapiens, UniProt P51813)

SMILES	target	test	setting	IC50 [nM]
Nc1nc(N)c(N=Nc2ccc([N+](=O)[O-])cc2)c(Cl)n1	PPO3	enzyme activity, inhibitor, absorbance	–	37200
COCCOc1nc2nc(C)cc(Nc3ccc(Cl)cc3)n2n1	PFF0160c	enzyme activity, inhibitor	–	> 10000
CCCC[C@H](NC(=O)[C@H](C)c1c(C)[nH]c2ccc(O)cc12)c1ncc(-c2cc3ccccc3nc2OC)[nH]1	Cannabinoid receptor 1 (CNR1, Homo sapiens, UniProt P21554)	cell-free assay	–	9750
O=C(Nc1c[nH]nc1-c1nc2cc(CN3CCOCC3)ccc2[nH]1)NC1CC1	AURKB	enzyme activity, inhibitor, mobility shift	–	2.3
CC(C)(C)N1C(=O)[C@H]2Cc3c([nH]c4ccccc34)[C@@H](c3cccnc3)N2C1=O	PDE5A	enzyme activity, inhibitor, FP	–	410
Nc1nc(N)c(N=Nc2ccccc2[N+](=O)[O-])c(Cl)n1	PPO3	enzyme activity, inhibitor, absorbance	–	24700
Cc1[nH]ncc1C(=O)N1CCC(C)(NC(=O)c2c[nH]c(=O)c3ccccc23)C1 (stereo not drawn)	Poly [ADP-ribose] polymerase 1 (PARP1, Homo sapiens, UniProt P09874)	enzyme activity, inhibitor	–	794
Cc1cc(Nc2ccc3c(c2)CCCC3)n2ccnc2n1	PFF0160c	enzyme activity, inhibitor	–	100
C[S+]([O-])c1ccc(-c2nc(-c3ccncc3)c(-c3ccc(F)cc3)[nH]2)cc1 (stereo not drawn)	Serine/threonine-protein kinase A-Raf (ARAF, Homo sapiens, UniProt P10398)	enzyme activity, inhibitor	lysate	> 10000
COc1ccc(N=Nc2c(N)nc(N)nc2N)cc1	PPO3	enzyme activity, inhibitor, absorbance	–	43800
O=C(CCN(Cc1cccnc1)Cc1ccc2c(c1)OCO2)NO	MEP1A	enzyme activity, inhibitor	–	464
Cc1ccc(C(C)C)cc1NC(=O)COC(=O)/C=C/c1ccccc1	PPO3	enzyme activity, inhibitor	–	780
CN(CCCCNC(=O)c1cc2ccccc2[nH]1)[C@@H]1Cc2cccc3[nH]c(=O)n(c23)C1	5-hydroxytryptamine receptor 2A (HTR2A, Homo sapiens, UniProt P28223)	ligand displacement, radioligand	–	1940
Cc1cc(Nc2ccc(Cl)cc2)n2nc(OCCN)nc2n1	PFF0160c	enzyme activity, inhibitor	–	> 10000
COc1ccc(C2=NN(C3CCCCCC3)C(=O)[C@@H]3CC=CC[C@H]23)cc1-c1ccc(C(=O)NCC(N)=O)cc1 (relative stereo)	PDE4A	enzyme activity, inhibitor	–	316
CCCSc1nc(Sc2nc3ccccc3s2)c2nnn(CCO)c2n1	KDM1A	enzyme activity, inhibitor, fluorescence	–	847
Cc1ccc(C(C)C)cc1NC(=O)COC(=O)/C=C/c1ccccc1O	PPO3	enzyme activity, inhibitor	–	1810
Cc1cc(Nc2ccc(C(F)(F)F)cc2)n2nc(OCCN(C)C)nc2n1	PFF0160c	enzyme activity, inhibitor	–	> 10000
CCCON(Cc1ccc(C(=O)NO)cc1)C(=O)Nc1ccccc1	HDAC2	enzyme activity, inhibitor, fluorescence	–	1420
Cc1cc(Nc2ccc(C(F)(F)F)cc2)c2ccccc2n1	PFF0160c	enzyme activity, inhibitor	–	980
Cc1cc(Nc2cc3ncccc3c(N[C@@H]3C[C@H]4CC[C@@H](C3)N4CCC#N)n2)n[nH]1	AURKB	target engagement in cells, inhibitor, BRET	–	> 10000

SMILES	target	test	setting	IC50 [nM]
CC(C)C[C@H]1CC(=O)N2CCC[C@H]2C(=O)N[C@@H](CCCCCC(=O)NO)C(=O)N[C@@H](Cc2c[nH]c3ccccc23)C(=O)N1	HDAC2	enzyme activity, inhibitor	–	3.5
Cc1cc(Nc2ccc(Cl)cc2)n2[nH]c(=O)nc2n1	PFF0160c	enzyme activity, inhibitor	–	> 10000
Cc1ccc(C(C)C)cc1NC(=O)COC(=O)c1ccc(O)cc1	PPO3	enzyme activity, inhibitor	–	18000
C=CC(=O)Nc1cc(Nc2nccc(Nc3cc(Cl)c(F)cc3C(C)(C)O)n2)c(OC)cc1N1CC[C@@H](N(C)C)C1	BMX	enzyme activity, inhibitor	with preincubation	2290
Cc1cc(Nc2cccc(Cl)c2)n2nc(OCCN(C)C)nc2n1	PFF0160c	enzyme activity, inhibitor	–	> 10000
COc1ccc([C@@H]2c3[nH]c4ccccc4c3C[C@H]3C(=O)N(c4ccc(Cl)cc4)C(=O)N23)cc1OC	PDE5A	enzyme activity, inhibitor, FP	–	5360
Cc1cnc(-c2ccc(-c3ccc(NC(=O)Nc4c(F)cc(F)cc4F)cc3F)c3c2C(=O)NC3)[nH]1	BMX	enzyme activity, inhibitor	–	14.4
CCN1C(=O)[C@H]2Cc3c([nH]c4ccccc34)[C@H](c3ccc(OC)c(OC)c3)N2C1=O	PDE5A	enzyme activity, inhibitor, FP	–	7000
CCCCC[C@H](O)/C=C/[C@H]1[C@@H]2CO[C@@H](C2)[C@@H]1C/C=C\CCCC(=O)O	Thromboxane A2 receptor (TBXA2R, Homo sapiens, UniProt P21731)	ligand displacement, radioligand	–	13
CC(=O)N[C@@H](CC(=O)O)C(=O)N[C@@H](CCC(=O)O)C(=O)N[C@H](C(=O)N[C@H](C=O)CC(=O)O)C(C)C	Caspase-6 (CASP6, Homo sapiens, UniProt P55212)	enzyme activity, inhibitor	–	23.2
O=C(CCN(Cc1ccncc1)Cc1ccc(Cl)c(O)c1F)NO	MEP1A	enzyme activity, inhibitor	–	646
Cc1cc(Nc2cccc(Cl)c2)n2nc(CN)nc2n1	PFF0160c	enzyme activity, inhibitor	–	> 10000
CCN1C(=O)[C@H]2Cc3c([nH]c4ccccc34)[C@@H](c3cccnc3)N2C1=O	PDE5A	enzyme activity, inhibitor, FP	–	140
Cc1ccc(COc2ccc3c(c2)NC(=C(C#N)C(=O)c2ccc(Cl)cc2Cl)NC3=O)cc1	Cytoplasmic dynein 1 heavy chain 1 (DYNC1H1, Homo sapiens, UniProt Q14204)	ATPase activity, inhibitor	–	280000
C#CCSc1nc(Sc2nnnn2-c2cccnc2)c2nnn(Cc3ccccc3Cl)c2n1	KDM1A	enzyme activity, inhibitor, fluorescence	–	127
CCCCc1ccc(-c2ccc(-c3cc(C(=O)O)c4cc(Cl)cc(Cl)c4n3)o2)cc1	Eukaryotic initiation factor 4A-I (EIF4A1, Homo sapiens, UniProt P60842)	ATPase activity, inhibitor, absorbance	–	52100
COC(=O)[C@@H]1Cc2c([nH]c3ccccc23)[C@H](c2cccnc2)N1	PDE5A	enzyme activity, inhibitor, FP	–	> 10000
Cc1cc(Nc2cccc(Cl)c2)n2nc(CC3CC3)nc2n1	PFF0160c	enzyme activity, inhibitor	–	> 10000
COC(=O)[C@H]1Cc2c([nH]c3ccccc23)[C@H](c2ccc(OC)c(OC)c2)N1C(=O)CCl	PDE5A	enzyme activity, inhibitor, FP	–	> 10000
COc1ccc([C@@H]2CN(C(=O)[C@@H](O)CO)C[C@@]2(C)[C@@H](C)O)cc1OC1CN(c2ccc(C)cn2)C1	PDE4A	enzyme activity, inhibitor	–	0.09
Cc1cc(Nc2ccc(Cl)cc2)n2nc(CN(C)C)nc2n1	PFF0160c	enzyme activity, inhibitor	–	> 10000
